From ChEMBL document CHEMBL4825676, “Design and biological evaluation of cinnamic and phenylpropionic amide derivatives as novel dual inhibitors of HIV-1 protease and reverse transcriptase” (Eur J Med Chem, 2021) come the findings set out here.

In experiment [1] the target is Human immunodeficiency virus type 1 protease (Human immunodeficiency virus 1, UniProt Q72874). The experiment can be described thus: Inhibition of wild type HIV1 protease expressed in Escherichia coli using Arg-Glu (EDANS)-Ser-Gln-Asn-Tyr-Pro-Ile-Val-Gln-Lys(DABCYL)-Arg as substrate preincubated for 20 to 30 mins followed by substrate addition and measured for 10 mins by FRET assay. In a few lines:
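Recombinant HIV-1 PR was expressed in E. coli and purified. It was mixed with inhibitor (DMSO stock) for 20–30 min at room temperature before addition of the EDANS/DABCYL-labelled peptide. Buffer: 0.1 M sodium acetate, 1 M NaCl, 1 mM EDTA, 1 mM DTT, 2% DMSO, 1 mg/mL BSA, pH 4.7. Triplicate; mean of three independent experiments.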

Experiment [2] deals with Human immunodeficiency virus type 1 reverse transcriptase (Human immunodeficiency virus 1, UniProt Q72547). The experiment can be described thus: Inhibition of wild type HIV-1 NL4-3 reverse transcriptase using random mRNA as template and GADPH as primer measured at 42 degreeC for 5 mins, 95 degreeC for 10sec and 60 degreeC for 60 sec by qRT-PCR analysis. Background: In qPCR the cycle at which signal appears reflects the starting amount.

The subject of experiment [3] is Human immunodeficiency virus 1. Description: Antiviral activity against HIV1 NL4-3 VSV-G pseudotyped virus infected in human SUP-T1 cells assessed as inhibition of early stage viral production at 10 uM measured after 48 hrs by luciferase assay relative to control. The class given is functional. Particulars: Human immunodeficiency virus 1, NL4-3, SUP-T1. In a few lines:
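Early-stage assay: SupT1 cells (1 × 10⁵/mL) were infected with VSV-G-pseudotyped HIV-1(NL4-3), and compounds were added afterward, with final DMSO held at 1% (v/v). After 48 h the cells were lysed and firefly luciferase activity was measured. Quintuplicate; inhibition at one fixed concentration and EC50.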

Experiment [4] has as its system Human immunodeficiency virus 1. Description: Antiviral activity against HIV1 NL4-3 Env-deficient VSV-G pseudotyped virus infected in human SUP-T1 cells assessed as inhibition of late stage viral production when host cells were infected with compound pretreated viral particles at 10 uM measured after 48 hrs by luciferase assay relative to control. The class given is functional. As to conditions: Human immunodeficiency virus 1, NL4-3, SUP-T1. The method, boiled down: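 Late-stage assay: VSV-G pseudotyped HIV-1 was made by co-transfecting 293T cells with pNL4-3-E⁻R⁻ (or DRV-resistant variants) plus pHCMV-G. Inhibitors in DMSO were added to the medium 5 h post-transfection. After 48 h at 37 °C, supernatant virus infected SupT1 cells for 48 h, and luciferase was read in the newly infected cells. Quintuplicate; inhibition at one fixed concentration and EC50.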

Broadly, the IC50 is the concentration that gives 50% inhibition. Read a low IC50 as higher potency. With `COc1cc(/C=C/C(=O)N[C@@H](Cc2ccccc2)[C@H](O)CN(CC(C)C)S(=O)(=O)c2ccc(SC)cc2)ccc1O`, the IC50 in experiment [1] was 15.8 nM; in experiment [2] it was 99.5 nM.

On to `CC(C)CN(C[C@@H](O)[C@H](Cc1ccccc1)NC(=O)CCc1ccc(O)c(O)c1)S(=O)(=O)c1ccc(N)cc1`, for which the results for the IC50 in experiment [1] and in experiment [2] were 0.56 nM and 9.5 nM, respectively.

For `COc1ccc(S(=O)(=O)N(CC(C)C)C[C@@H](O)[C@H](Cc2ccccc2)NC(=O)/C=C/c2cc(OC)c(O)c(OC)c2)cn1`, the values for the IC50 in experiment [1] and in experiment [2] were 69.5 nM and 11.5 nM, respectively.

`CCCN(C[C@@H](O)[C@H](Cc1ccccc1)NC(=O)/C=C/c1ccc(O)c(OC)c1)S(=O)(=O)c1ccc(OC)cc1`: the figures for the IC50 in experiment [1] and in experiment [2] were 24.1 nM and 106 nM, respectively.

Broadly, the inhibition is the percentage by which the read-out fell short of the control. As for `CC(C)CN(C[C@@H](O)[C@H](Cc1ccccc1)NC(=O)O[C@H]1CO[C@H]2OCC[C@H]21)S(=O)(=O)c1ccc(N)cc1`, the inhibition at 10 µM was 2% in experiment [3] and 99% in experiment [4].

With `COc1ccc(S(=O)(=O)N(C[C@@H](O)[C@H](Cc2ccccc2)NC(=O)CCc2cc(OC)c(O)cc2OC)C(C)C)cc1`, the IC50 in experiment [1] came to 70.1 nM; in experiment [2] it was 299 nM.

In the case of `COc1ccc(S(=O)(=O)N(CC(C)C)C[C@@H](O)[C@H](Cc2ccccc2)NC(=O)CCc2ccc(O)c(O)c2)cn1`, the IC50 worked out at 0.081 nM in experiment [1] and 2.5 nM in experiment [2].

Regarding `COc1cc(CCC(=O)N[C@@H](Cc2ccccc2)[C@H](O)CN(CC(C)C)S(=O)(=O)c2ccc(SC)cc2)c(OC)cc1O`, the IC50 in experiment [1] was 89.8 nM; in experiment [2], 60.7 nM.

As to `COc1ccc(S(=O)(=O)N(C[C@@H](O)[C@H](Cc2ccccc2)NC(=O)/C=C/c2cc(OC)c(O)c(OC)c2)C(C)C)cc1`, the IC50 in experiment [1] was determined as 527 nM; in experiment [2], 199 nM.

With `O=C1Nc2ccc(Cl)cc2[C@@](C#CC2CC2)(C(F)(F)F)O1` [EFAVIRENZ], the inhibition at 10 µM in experiment [3] was 85%; in experiment [4] it was 15%.

Consider `COc1ccc(S(=O)(=O)N(C[C@@H](O)[C@H](Cc2ccccc2)NC(=O)/C=C/c2cc(OC)c(O)c(OC)c2)C2CC2)cc1`, for which the IC50 in experiment [1] came to 294 nM; in experiment [2], 33.5 nM.

Consider `COc1ccc(S(=O)(=O)N(CC(C)C)C[C@@H](O)[C@H](Cc2ccccc2)NC(=O)CCc2ccc(O)c(O)c2)cc1`, for which the values for the IC50 in experiment [1] and in experiment [2] were 0.39 nM and 3.5 nM, respectively.

For the compound `COc1cc(/C=C/C(=O)N[C@@H](Cc2ccccc2)[C@H](O)CN(CC(C)C)S(=O)(=O)c2ccc(SC)cc2)cc(OC)c1O`, the values for the IC50 in experiment [1] and in experiment [2] were 65.1 nM and 51.5 nM, respectively.

For `COc1ccc(S(=O)(=O)N(C[C@@H](O)[C@H](Cc2ccccc2)NC(=O)/C=C/c2ccc(O)c(O)c2)C2CC2)cc1`, the IC50 in experiment [1] was found to be 19.5 nM; in experiment [2] it was 31.5 nM.

For the compound `COc1ccc(S(=O)(=O)N(C[C@@H](O)[C@H](Cc2ccccc2)NC(=O)CCc2ccc(O)c(OC)c2)C2CC2)cc1`, the IC50 in experiment [1] was 32.5 nM; in experiment [2] it was 285 nM.

In the case of `COc1ccc(S(=O)(=O)N(CC(C)C)C[C@@H](O)[C@H](Cc2ccccc2)NC(=O)/C=C/c2ccc(O)c(OC)c2)cn1`, the IC50 was determined as 2.42 nM in experiment [1] and 124 nM in experiment [2].

For `CCCN(C[C@@H](O)[C@H](Cc1ccccc1)NC(=O)/C=C/c1cc(OC)c(O)c(OC)c1)S(=O)(=O)c1ccc(OC)cc1`, the IC50 in experiment [1] came to 36.7 nM; in experiment [2] it was 90.5 nM.

Consider `CCCN(C[C@@H](O)[C@H](Cc1ccccc1)NC(=O)CCc1ccc(O)c(OC)c1)S(=O)(=O)c1ccc(OC)cc1`, for which the IC50 in experiment [1] is 1.7 nM; in experiment [2], 234 nM.

With `COc1ccc(S(=O)(=O)N(C[C@@H](O)[C@H](Cc2ccccc2)NC(=O)/C=C/c2ccc(O)c(O)c2)C(C)C)cc1`, the IC50 in experiment [1] is 54 nM; in experiment [2], 53.5 nM.

For `COc1ccc(S(=O)(=O)N(C[C@@H](O)[C@H](Cc2ccccc2)NC(=O)CCc2ccc(O)c(O)c2)C(C)C)cc1`, the results for the IC50 in experiment [1] and in experiment [2] were 1.47 nM and 20.5 nM, respectively.

With `CC(C)CN(C[C@@H](O)[C@H](Cc1ccccc1)NC(=O)/C=C/c1ccc(O)c(O)c1)S(=O)(=O)c1ccc(N)cc1`, the figures for the IC50 in experiment [1] and in experiment [2] were 0.2 nM and 7.5 nM, respectively.

For `COc1cc(CCC(=O)N[C@@H](Cc2ccccc2)[C@H](O)CN(CC(C)C)S(=O)(=O)c2ccc(N)cc2)c(OC)cc1O`, the values for the IC50 in experiment [1] and in experiment [2] were 68.9 nM and 113 nM, respectively.

With `COc1ccc(S(=O)(=O)N(CC(C)C)C[C@@H](O)[C@H](Cc2ccccc2)NC(=O)CCc2ccc(O)c(OC)c2)cn1`, the results for the IC50 in experiment [1] and in experiment [2] were 0.16 nM and 241 nM, respectively.

As for `CCCN(C[C@@H](O)[C@H](Cc1ccccc1)NC(=O)CCc1ccc(O)c(O)c1)S(=O)(=O)c1ccc(OC)cc1`, the IC50 amounted to 0.54 nM in experiment [1] and 7.5 nM in experiment [2].

For `COc1ccc(S(=O)(=O)N(C[C@@H](O)[C@H](Cc2ccccc2)NC(=O)/C=C/c2ccc(O)c(OC)c2)C2CC2)cc1`, the IC50 in experiment [1] was 97.6 nM; in experiment [2], 43.5 nM.

As for `COc1ccc(S(=O)(=O)N(CC(C)C)C[C@@H](O)[C@H](Cc2ccccc2)NC(=O)/C=C/c2ccc(O)c(O)c2)cn1`, the IC50 in experiment [1] is 2.86 nM; in experiment [2] it was 35.5 nM.

For `CSc1ccc(S(=O)(=O)N(CC(C)C)C[C@@H](O)[C@H](Cc2ccccc2)NC(=O)/C=C/c2ccc(O)c(O)c2)cc1`, the IC50 turned out to be 16.2 nM in experiment [1] and 21.5 nM in experiment [2].

In the case of `COc1cc(/C=C/C(=O)N[C@@H](Cc2ccccc2)[C@H](O)CN(CC(C)C)S(=O)(=O)c2ccc(N)cc2)ccc1O`, the IC50 was determined as 3.09 nM in experiment [1] and 43.5 nM in experiment [2].

On to `COc1ccc(S(=O)(=O)N(C[C@@H](O)[C@H](Cc2ccccc2)NC(=O)CCc2ccc(O)c(OC)c2)C(C)C)cc1`, for which the figures for the IC50 in experiment [1] and in experiment [2] were 9.56 nM and 40.5 nM, respectively.

For the compound `COc1ccc(S(=O)(=O)N(CC(C)C)C[C@@H](O)[C@H](Cc2ccccc2)NC(=O)/C=C/c2cc(OC)c(O)c(OC)c2)cc1`, the IC50 in experiment [1] is 13.1 nM; in experiment [2], 125 nM.

Turning to `COc1ccc(S(=O)(=O)N(CC(C)C)C[C@@H](O)[C@H](Cc2ccccc2)NC(=O)CCc2cc(OC)c(O)cc2OC)cc1`, the IC50 in experiment [1] is 104 nM; in experiment [2] it was 73 nM.

With `COc1ccc(S(=O)(=O)N(C[C@@H](O)[C@H](Cc2ccccc2)NC(=O)/C=C/c2ccc(O)c(OC)c2)C(C)C)cc1`, the IC50 amounted to 98.8 nM in experiment [1] and 87.5 nM in experiment [2].

For the compound `CCCN(C[C@@H](O)[C@H](Cc1ccccc1)NC(=O)/C=C/c1ccc(O)c(O)c1)S(=O)(=O)c1ccc(OC)cc1`, the IC50 in experiment [1] is 2.55 nM; in experiment [2] it was 53.5 nM.

`COc1ccc(S(=O)(=O)N(C[C@@H](O)[C@H](Cc2ccccc2)NC(=O)CCc2cc(OC)c(O)cc2OC)C2CC2)cc1`: the figures for the IC50 in experiment [1] and in experiment [2] were 161 nM and 9 nM, respectively.

Take `COc1ccc(S(=O)(=O)N(CC(C)C)C[C@@H](O)[C@H](Cc2ccccc2)NC(=O)/C=C/c2ccc(O)c(O)c2)cc1`: the results for the IC50 in experiment [1] and in experiment [2] were 0.16 nM and 40.8 nM, respectively.

As for `COc1ccc(S(=O)(=O)N(CC(C)C)C[C@@H](O)[C@H](Cc2ccccc2)NC(=O)CCc2cc(OC)c(O)cc2OC)cn1`, the IC50 in experiment [1] is 42.2 nM; in experiment [2], 2.97 nM.

For `COc1cc(CCC(=O)N[C@@H](Cc2ccccc2)[C@H](O)CN(CC(C)C)S(=O)(=O)c2ccc(SC)cc2)ccc1O`, the figures for the IC50 in experiment [1] and in experiment [2] were 7.73 nM and 3.5 nM, respectively.

For the compound `COc1ccc(S(=O)(=O)N(CC(C)C)C[C@@H](O)[C@H](Cc2ccccc2)NC(=O)/C=C/c2ccc(O)c(OC)c2)cc1`, the concentration for half-maximal inhibition (IC50) in experiment [1] was determined as 2.93 nM; in experiment [2], 146 nM.

Turning to `COc1cc(CCC(=O)N[C@@H](Cc2ccccc2)[C@H](O)CN(CC(C)C)S(=O)(=O)c2ccc(N)cc2)ccc1O`, the IC50 in experiment [1] came to 0.58 nM; in experiment [2], 31.5 nM.

As for `CCCN(C[C@@H](O)[C@H](Cc1ccccc1)NC(=O)CCc1cc(OC)c(O)cc1OC)S(=O)(=O)c1ccc(OC)cc1`, the IC50 in experiment [1] came to 86.4 nM; in experiment [2], 6.5 nM.

For `COc1ccc(S(=O)(=O)N(C[C@@H](O)[C@H](Cc2ccccc2)NC(=O)CCc2ccc(O)c(O)c2)C2CC2)cc1`, the IC50 in experiment [1] was 4.04 nM; in experiment [2] it was 45.5 nM.

For the compound `COc1ccc(S(=O)(=O)N(CC(C)C)C[C@@H](O)[C@H](Cc2ccccc2)NC(=O)CCc2ccc(O)c(OC)c2)cc1`, the IC50 in experiment [1] worked out at 1.1 nM; in experiment [2] it was 206 nM.
